# Screening results from PubChem BioAssay.
# Rows were chosen to be rich in hits. Some 1.3% of all compounds tested hit in one or more screens of this group.
# JMJD2C inh: inhibitors of GASC-1 histone demethylase, primary screen, biochemical, fluorescence, DELFIA europium; inhibition, % at 2.35 µM; AID 2099, 2009; GST-JMJD2C(1-420) H3K9me3 demethylation; Lysine-specific demethylase 4C (Homo sapiens), Q9H3R0; 330,000 tested, 0.069% active;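 active means more than half of a compound's replicate wells show inhibition beyond 50%, single wells judged on their own value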;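 further: signal counts dimethyl H3K9 product captured on neutravidin plate; 0% = median of DMSO wells and 100% = 0.3 times that DMSO median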
# Target sequence (Q9H3R0 1-420 limits assumed): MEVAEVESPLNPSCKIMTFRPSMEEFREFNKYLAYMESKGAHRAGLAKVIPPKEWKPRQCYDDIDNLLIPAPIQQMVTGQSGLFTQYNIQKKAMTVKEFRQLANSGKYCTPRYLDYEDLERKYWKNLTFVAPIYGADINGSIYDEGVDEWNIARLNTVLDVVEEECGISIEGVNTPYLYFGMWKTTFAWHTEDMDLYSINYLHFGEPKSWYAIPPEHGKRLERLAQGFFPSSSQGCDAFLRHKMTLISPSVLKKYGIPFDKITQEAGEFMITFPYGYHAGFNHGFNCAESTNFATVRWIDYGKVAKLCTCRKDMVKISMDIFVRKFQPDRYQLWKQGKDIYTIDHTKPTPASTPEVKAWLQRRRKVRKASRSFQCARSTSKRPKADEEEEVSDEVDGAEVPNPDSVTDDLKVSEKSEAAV
# Lipid droplet: inhibitors of hepatocyte lipid droplet formation, primary screen, imaging, high-throughput imaging, BODIPY stain; AML12 mouse hepatocytes, oleate lipid droplets; 240,000 tested, 0.4% active; inhibition, % at 6.5 µM;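 active means lipid droplet intensity inhibited by at least 50%, with more than 500 cells counted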
#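 Assay system: AML12 mouse liver cells | Compound: 6.5 µM single-point dosing | Schedule: Overnight exposure | Technique: Fluorescence imaging, 20x objective, two fields per well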
# procasp3 activ: activators of human procaspase-3 D3A mutant, primary screen, biochemical, absorbance, PC-3 D3A mutant, single concentration. Caspase-3 (Homo sapiens), P42574. recombinant procaspase-3 D3A, Ac-DEVD-pNA absorbance 405 nm. activation, % at 8.5 µM. 330,000 tested, 0.11% active;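 active means activation above the mean of all tested compounds plus 3 SD, cut at about 21% in these data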;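 further: 0% = DMSO alone and 100% = DMSO wells spiked with extra 5 µM PC-3 D3A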
#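 Test system: Procaspase-3 D3A mutant, all three cleavage aspartates alanine | Dosing: Single dose, 8.5 µM nominal compound, 0.8% DMSO | Schedule: 1 h preincubation, 2 h reaction | Technique: 405 nm absorbance of p-nitroaniline, reads at 0 and 120 min | Repeats: One well per compound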
# GRK2 aptamer HTS: compounds blocking aptamer binding on GRK2 – biochemical, human GRK2, bead flow cytometry, HTS, primary screen | Beta-adrenergic receptor kinase 1 (Homo sapiens), P25098 | FAM-aptamer displacement from GRK2 | inhibition of aptamer binding, % at 10 µM | 330,000 tested, 0.59% active | AID 488847, 2010;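 active means inhibition of aptamer binding above 40%, roughly 3 SD of noise, on plates passing a quality check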;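 further: median bead fluorescence of bound FAM aptamer so fluorescent compounds give negative values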
# VLA-4 inh: inhibition in human VLA-4 binding assay, primary screen, VLA-4 allosteric modulator project, MLPCN library, flow cytometry, VLA-4 expressing cells; Integrin alpha-4 (Homo sapiens), P13612; ligand binding flow cytometry; inhibition, % (about 7 µM as worked out from the volumes in the protocol); 330,000 tested, 0.2% active; AID 2557, 2010; in the data active means inhibition above about 50%
# procasp7 counter: procaspase-7 activators, primary screen, counter-screen for procaspase-3 activator project, biochemical, absorbance, HTS, human; Caspase-7 (Homo sapiens), P55210; recombinant procaspase-7, Ac-DEVD-pNA absorbance 405 nm; D23A/D198A/D206A triple mutant, cannot self-cleave; scale: DMSO 0, 5 µM enzyme 100; activation, % at 8.5 µM; 330,000 tested, 0.093% active; AID 463210, 2010;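 active means percent activation above the screen-wide mean plus 3 SD, cut at about 25% in these data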
# Target sequence (P55210 whole entry D23A/D198A/D206A): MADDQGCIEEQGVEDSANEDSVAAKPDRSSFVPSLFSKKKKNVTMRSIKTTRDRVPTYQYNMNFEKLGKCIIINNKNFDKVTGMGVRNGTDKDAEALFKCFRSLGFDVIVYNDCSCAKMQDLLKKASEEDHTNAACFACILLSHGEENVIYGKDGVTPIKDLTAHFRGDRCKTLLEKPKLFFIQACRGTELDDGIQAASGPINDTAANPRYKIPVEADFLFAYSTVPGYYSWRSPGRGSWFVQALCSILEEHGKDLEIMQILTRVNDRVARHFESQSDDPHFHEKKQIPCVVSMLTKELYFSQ
#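 Test system: Procaspase-7 triple mutant (PC-7 D3A). Also added: Ac-DEVD-pNA substrate, 400 µM as added. Schedule: 1 h enzyme–compound preincubation and 2 h substrate reaction, both 25 °C. Signal: p-Nitroaniline absorbance at 405 nm, read at 0 and 120 min. Control set: low DMSO alone, high DMSO plus 5 µM PC-7.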
# GRK2 inh confirm: GRK2 aptamer-displacing inhibitors, retest, confirmation, biochemical, cherry pick 1, bead flow cytometry; aptamer displacement, % at 10 µM; shares compounds with GRK2 aptamer HTS; 2,000 tested, 4% active; AID 504451, 2011; bead-bound GRK2, FAM-aptamer displacement;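 active means aptamer displacement above 40%, near three times the noise of non-fluorescent compounds, on plates passing quality checks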;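 further: negative values mostly reflect intrinsic compound fluorescence rather than true enhancement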
# Aptamer quench: fluorescent aptamer quenching in GRK2 counter-screen dose response; shares compounds with GRK2 aptamer HTS; Fluorescent RNA aptamer beads, flow cytometry; hits give high values; fluorescence change (kMESF span), kMESF (test concentration not listed); 110 tested, under 10 active; AID 504521;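 active means compounds whose bead fluorescence drops by more than 37 kMESF across the dose range, marking them as dye quenchers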
# Aptamer quench SP: counter-screen for GRK2 aptamer inhibitors: fluorescent aptamer quenchers. shares compounds with GRK2 aptamer HTS. Carboxyfluorescein RNA aptamer on beads, flow cytometry quenching; hits give low values. fluorescence response (% of DMSO), % at 10 µM. 2,000 tested, under 10 active. AID 504580;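 active means compounds that quench the bead-bound fluorescent RNA probe, cutting fluorescence to under half of the solvent control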;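 further: counterscreen run without GRK2 so only probe quenching by compound is measured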
# GRK2 confirm 2: GRK2 aptamer-displacing inhibitors, hit retest, confirmation, biochemical, cherry pick 2, bead flow cytometry; inhibition of aptamer binding, % at 10 µM; bead-bound GRK2, FAM-aptamer displacement; shares compounds with GRK2 aptamer HTS; 360 tested, under 10 active; AID 504782, 2011;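 active means inhibition of aptamer binding above 40%, about triple the noise seen with nonglowing compounds, on plates passing quality control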;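 further: negative values mostly come from compounds that fluoresce themselves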
# FAM quench CP2: counter-screen for GRK2 binding hits: quenchers of fluorescent RNA aptamer; shares compounds with GRK2 aptamer HTS; 360 tested, under 10 active; fluorescence response vs DMSO, % at 10 µM; AID 588494; carboxyfluorescein RNA aptamer beads, flow cytometry quenching; hits give low values;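 active means response vs DMSO under 50%, meaning signal dropped by over half, treated as fluorescence quencher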;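 further: labelled aptamer on streptavidin beads without GRK2 as a quench counter-screen; 100% = bead fluorescence of DMSO wells and lower means quenching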
# * marks the source's active call; other numbers are inactive results; x = not tested or not shown.
SMILES,JMJD2C inh,Lipid droplet,procasp3 activ,GRK2 aptamer HTS,VLA-4 inh,procasp7 counter,GRK2 inh confirm,Aptamer quench SP,others
COc1ccc(CN(CC(=O)NC(C)C)C(=O)CCC(=O)Nc2nccs2)cc1,12.6,-0.1,12.9,0.0,3.0,0.2,x,x,
CN(C)CCn1cnc2c1c(=O)[nH]c(=O)n2Cc1ccccc1,-7.8,0.7,-2.8,3.0,-3.3,5.7,x,x,
Cc1ccsc1C(=O)OCC(=O)Nc1ccc(Cl)cn1,1.9,x,10.8,2.0,-3.6,8.6,x,x,
COc1ccc(Cn2ccnc2SCC(=O)Nc2nnc(C)s2)cc1,7.5,6.6,4.5,1.0,-0.9,-3.0,x,x,
Cc1cc(-c2n[nH]c(=S)n2/N=C/c2ccc(C)o2)n[nH]1,5.9,-1.3,2.8,1.0,3.7,-5.4,x,x,
CC(=O)c1c(C(C)=O)c(C)n(-c2nc(-c3ccc(C)c(C)c3)c(C)s2)c1C,-16.0,4.2,-3.0,2.0,0.1,10.6,x,x,
CCOc1cc2[nH]c(=S)n(C3CC3)c(=O)c2cc1OCC,-38.1,1.0,-8.4,41.0*,4.3,-3.0,15.2,97.7,
CN(CC(=O)Nc1ccc2c(c1)OCCO2)S(=O)(=O)c1ccc(F)cc1,7.4,-3.1,14.5,0.0,12.8,4.7,x,x,
CC(OCC(O)CN1CCCCC1CCO)c1ccc(Cl)cc1 (stereo unspecified),7.8,-18.4,1.1,75.0*,-1.4,-6.6,-6.9,93.3,
CCNc1nc(NCC)n2c(SCC(=O)Nc3ccccc3)nnc2n1,2.4,15.1,2.2,0.0,0.0,4.7,x,x,GRK2 confirm 2=1.8;FAM quench CP2=106.0
O=C(O)C1C2C=CC(CC2)C1C(=O)O (stereo unspecified),-8.2,x,6.2,60.0*,6.0,7.6,51.6*,99.6,Aptamer quench=-0.4
Cc1ccc(NC(=O)C2CCN(S(=O)(=O)c3ccc4c(c3)OCCO4)CC2)c(O)c1,0.6,x,-7.6,3.0,3.7,-0.1,x,x,
COc1cc(C(=O)OCC(=O)N2CCC(C)CC2)cc2c1OCCO2,-6.9,x,15.2,1.0,2.1,6.2,x,x,
COc1cccc(Oc2ccc(N/C=C/C(=O)C(C)(C)C)cc2)c1,8.4,x,3.4,88.0*,12.0,8.6,-0.5,95.2,
CCOC(=O)C1CCN(C(=O)CN(Cc2ccccc2)S(C)(=O)=O)CC1,-1.1,-4.1,4.8,0.0,17.6,0.8,x,x,
CN(C)CCCn1cnc2c1c(=O)[nH]c(=O)n2Cc1ccccc1,-8.1,8.1,4.5,99.0*,3.8,3.5,-0.5,92.3,
CCC(CC)=NNc1ccc([N+](=O)[O-])cc1[N+](=O)[O-],4.9,-23.6,4.7,61.0*,3.6,-2.4,2.0,93.8,
Cc1ccc(S(=O)(=O)c2nc(S(=O)(=O)c3ccc(C)cc3)c(N3CCN(CCO)CC3)s2)cc1,-2.9,-8.9,-8.4,0.0,-15.5,11.0,-3.0,97.1,
CC(=O)c1ccc(S(=O)(=O)Oc2ccc(C(=O)O)cc2Cl)cc1,-9.9,x,1.2,1.0,0.0,3.8,x,x,
O=[N+]([O-])c1cc(Br)c(O)c(C=Nc2ccc(N3CCOCC3)cc2)c1,-12.0,0.2,-1.4,51.0*,-6.3,-24.2,0.3,103.4,
COC(=O)Cn1c(CN2CCOCC2)nc2c1c(=O)[nH]c(=O)n2C,13.9,10.0,7.0,34.0,2.2,-4.4,-1.7,99.8,
COc1ccc2c(c1)C(=O)N(c1ccccc1C)C(=O)C2(C)C,2.7,-18.2,6.8,78.0*,0.4,-4.7,1.9,98.9,
O=C(O)C1CC=CCC1C(=O)Nc1ccc2c(c1)OCCO2 (stereo unspecified),-2.2,-35.9,2.5,24.0,1.9,-4.8,x,x,GRK2 confirm 2=12.2;FAM quench CP2=99.0
COc1ccccc1NC(=O)C(C)OC(=O)CC1CCCCC1 (stereo unspecified),-0.6,x,0.3,6.0,2.5,-10.0,x,x,
COc1ccccc1N(CC(=O)NCc1ccco1)S(=O)(=O)c1ccc(C)cc1,3.2,-20.2,4.7,46.0*,-5.5,-2.1,22.8,98.8,
SMILES,JMJD2C inh,Lipid droplet,procasp3 activ,GRK2 aptamer HTS,VLA-4 inh,procasp7 counter,GRK2 inh confirm,Aptamer quench SP,others
O=C(COC(=O)c1ccc2ccccc2n1)Nc1ccccc1F,5.6,x,-1.9,0.0,-44.5,3.9,x,x,
CC1(C)N=C(SCC(=O)Nc2ccc(Cl)cc2)C(c2ccc(Cl)cc2)=N1,-14.7,-1.2,-0.4,33.0,27.4,-5.6,-3.4,95.3,
COc1ccc(CC(C)N2CCN(Cc3ccccc3)CC2)cc1OC (stereo unspecified),-11.2,-0.6,1.5,2.0,1.5,2.4,x,x,
COCCN(C(=O)c1ccccc1Oc1ccccc1)c1c(N)n(CC(C)C)c(=O)[nH]c1=O,-5.9,x,-4.5,41.0*,17.5,3.2,0.4,97.8,
CN(CC(=O)NCc1ccc(F)cc1)Cc1cccc(Cl)c1,32.5,-0.4,5.9,0.0,1.3,10.9,x,x,
CCNC(=O)N1CCOCC1,-1.4,-7.2,-1.8,45.0*,40.1,-0.5,-6.2,100.0,
COc1ccc(CNC(=O)CN(C)S(=O)(=O)c2ccc3c(c2)c(=O)n(C)c(=O)n3C)cc1,-3.6,-14.3,6.4,0.0,-19.8,0.5,x,x,
O=C(Nc1ccc(F)cc1)c1cc2cc(Cl)ccc2[nH]1,-17.9,x,1.4,58.0*,8.0,-3.9,x,x,GRK2 confirm 2=-24.6;FAM quench CP2=100.0
O=C(C1CCC(CNS(=O)(=O)c2ccccc2)CC1)N1CCOCC1 (stereo unspecified),1.8,-1.2,3.1,0.0,2.0,2.8,x,x,
COc1ccc(CCN2CCCn3c2nc2c3c(=O)n(CC(C)C)c(=O)n2C)cc1OC,-2.5,-19.3,x,54.0*,-0.1,x,0.1,105.0,
